Screening results: PubChem, several laboratories
SR-BI DiI inh: inhibitors of SR-BI mediated HDL lipid uptake, primary screen, ldlA[mSR-BI] cells, fluorescence, single point. inhibition, % at 12.5 µM. hit rate 0.96% among 320,000. Scavenger receptor class B member 1 (Mus musculus), Q61009. ldlA[mSR-BI] CHO cells, DiI-HDL uptake fluorescence, 3 h. AID 488896, 2010;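 active = mean replicate inhibition of at least 70% and a set share of replicates each scoring 70 or more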
Target sequence (Q61009 whole entry, looked up): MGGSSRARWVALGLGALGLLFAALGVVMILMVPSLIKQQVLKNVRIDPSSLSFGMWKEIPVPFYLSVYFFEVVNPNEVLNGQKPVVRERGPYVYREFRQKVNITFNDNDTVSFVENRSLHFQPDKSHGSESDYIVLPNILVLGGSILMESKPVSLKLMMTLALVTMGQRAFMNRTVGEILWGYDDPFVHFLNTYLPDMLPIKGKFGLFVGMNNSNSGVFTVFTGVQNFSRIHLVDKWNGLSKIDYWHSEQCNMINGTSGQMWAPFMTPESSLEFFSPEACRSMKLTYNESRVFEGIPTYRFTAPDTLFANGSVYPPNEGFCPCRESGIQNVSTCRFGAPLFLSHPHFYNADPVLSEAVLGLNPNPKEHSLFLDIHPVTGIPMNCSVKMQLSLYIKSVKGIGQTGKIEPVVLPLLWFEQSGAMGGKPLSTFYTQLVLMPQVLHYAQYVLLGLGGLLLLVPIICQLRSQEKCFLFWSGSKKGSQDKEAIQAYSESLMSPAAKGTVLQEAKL
Efflux pump inh: inhibitors of Candida efflux pumps in yeast, primary screen, S. cerevisiae, Nile Red, multiplex; inhibition, % at 10 µM; hit rate 0.44% among 330,000; S. cerevisiae Candida pump triplex;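 active = plate passing quality check with inhibition over a set limit, or well fluorescence over plate mean plus 4 SD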;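 note: Nile Red retained in pooled yeast measured as flow cytometry median fluorescence; higher means more Nile Red kept so more efflux inhibition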
CaV13 FRET inh: Primary screen for inhibitors of IQ motif and Ca2+-dependent inactivation inhibitor domain binding in CACNA1D, Förster resonance energy transfer in living cells, …; HEK cells, CFP/YFP FRET ICDI-IQ, plate reader, 10 min; percent FRET-ratio fall versus neutral wells; AID 743397; hit rate 0.098% among 340,000; inhibition, % at 12.3 µM;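 active = mean replicate inhibition of at least 30% and at least 1% of replicates passing that level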
FN deposition inh: inhibitors of fibronectin matrix deposition, primary screen, AH1F cells, Alexa488-fibronectin fluorescence, plate reader | AH1F fibroblasts, overnight | inhibition, % at 12.6 µM | hit rate 0.086% among 350,000 | AID 743247, 2014;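 active = mean inhibition across replicates of 30% or more, regardless of how many single replicates reach that level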
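Assay system: AH1F fibroblast monolayer, labelled fibronectin deposition. Amount: 10000 cells per well. Also added: labelled fibronectin 24 nM. Compound: single-point pinned compound. Incubation: cell attachment 1 h, compound and FN exposure overnight. Detection: fluorescence after three HBSS washes, excitation 485 nm, emission 525 nm. Read-out: inhibition of fibronectin deposition signal.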
SR-BI DiI-HDL act: activators of SR-BI mediated DiI-HDL uptake, primary screen, ldlA[mSR-BI] CHO cells, DiI fluorescence; 3 h; 100 = double the neutral-control signal; activation, % at 12.5 µM; hit rate 0.096% among 320,000; AID 504775, 2011;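 active = mean replicate activation of at least 60% and every replicate at or above 60%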
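system = CHO ldlA[mSR-BI] cells, LDL receptor-null, SR-BI overexpressing | medium = Ham's F12 with 0.5% BSA, HEPES 25 mM, pH 7.4 | probe or stimulus = DiI-HDL 10 µg/mL | compound dosing = single-point compound dose | incubation = compound exposure 3 h, 37 °C | technique = DiI fluorescence, bottom read | read-out = cell-associated DiI fluorescence as measure of HDL uptake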
Each line names hits and unclear results; the compound was inactive in the other large screens. Shown are actives, neighbours in structure and some others; about 1.2% of the full set was active somewhere.

COc1ccc2nc3cc([N+](=O)[O-])ccc3c(NNc3ccc([N+](=O)[O-])cc3)c2c1	SR-BI DiI inh 121 (no result: Efflux pump inh)
Cc1cc(-c2ccccc2)nc(N/N=C/c2ccc([N+](=O)[O-])cc2)n1	SR-BI DiI inh 73
CC1Cc2ccccc2N1C(=O)Cn1c(=O)oc2cc(S(=O)(=O)N3CCCCC3)ccc21 (configuration not stated)	SR-BI DiI inh 80
Cc1sc(NC(=O)COc2ccccc2)c(C#N)c1-c1ccccc1	none (no result: FN deposition inh)
O=C(Nc1ccc(-c2csc(Nc3ccccc3)n2)cc1)c1cc([N+](=O)[O-])cc(C(F)(F)F)c1	SR-BI DiI inh 96
O=C(COc1ccc(/C=N/NC(=O)c2cc3ccccc3o2)cc1Cl)Nc1ccccc1	SR-BI DiI inh 75 (no result: CaV13 FRET inh, FN deposition inh)
COc1cc(Cl)cc(/C=C/c2ccc3ccccc3n2)c1OC(C)=O	SR-BI DiI inh 80
CCS(=O)(=O)N1CC2(CN(C(=O)c3cccnc3)C2)c2c(n(C)c3cc(OC)ccc23)[C@H]1CO	none (no result: SR-BI DiI inh, Efflux pump inh, CaV13 FRET inh, SR-BI DiI-HDL act)
CNc1nc(-c2ccc3c(c2)CCN3C(=O)CC(C)(C)C)c(C)s1	SR-BI DiI inh 73
CC(C)NC(=O)N(C)C[C@H]1Oc2ccccc2CC(=O)N(C)C[C@H]1C	none (no result: SR-BI DiI inh, Efflux pump inh, CaV13 FRET inh, SR-BI DiI-HDL act)
O=C(C[C@@H]1C[C@@H]2c3cc(NC(=O)NC4CCCC4)ccc3O[C@@H]2[C@H](CO)O1)NCc1ccc(Cl)cc1	none (no result: SR-BI DiI inh, Efflux pump inh, CaV13 FRET inh, SR-BI DiI-HDL act)
Nc1c2c(nc3ccccc13)CCCC2	none
CCOc1ccccc1NC(=O)NC1CCCc2ccccc21 (configuration not stated)	SR-BI DiI inh 79
CCCN(C)C[C@H]1OCCCC[C@H](C)Oc2ccc(NS(=O)(=O)c3ccc(F)cc3)cc2C(=O)N([C@@H](C)CO)C[C@@H]1C	none (no result: SR-BI DiI inh, Efflux pump inh, CaV13 FRET inh, SR-BI DiI-HDL act)
Cc1ccc(S(=O)(=O)Nc2ccc3c(c2)C(=O)N([C@H](C)CO)C[C@H](C)[C@H](CN(C)C(=O)c2ccncc2)OCCCC[C@H](C)O3)cc1	none (no result: SR-BI DiI inh, Efflux pump inh, CaV13 FRET inh, SR-BI DiI-HDL act)
Cc1ccc2c(c1)N(C(=O)c1ccco1)C(C)(C)c1ssc(=S)c1-2	SR-BI DiI inh 94
CCN(CC)c1ccc(NC(=O)c2ccc3c(c2)c(C)c(C)n3C)cc1	SR-BI DiI inh 90
Cc1nc2c3cc(F)ccc3n(Cc3ccc(F)cc3)c2s1	SR-BI DiI inh 80
COc1ccc(C2SCC(C(=O)NCc3ccc(F)cc3)N2C(C)=O)cc1 (configuration not stated)	none
CO[C@@H]1CN(C)C(=O)c2ccc(NC(=O)Nc3cccc(F)c3)cc2OC[C@@H](C)NC[C@@H]1C	none (no result: SR-BI DiI inh, Efflux pump inh, CaV13 FRET inh, SR-BI DiI-HDL act)
CCCCOn1c(C)c(C(C)=O)c2c3no[n+]([O-])c3ccc21	SR-BI DiI inh 78
Oc1ccc2ccccc2c1/C=N/c1nc2c(s1)CCCC2	none (no result: FN deposition inh)
O=C(O)c1cc([N+](=O)[O-])cc2ccccc12	SR-BI DiI-HDL act 90 (no result: Efflux pump inh)
COc1cccc(/C=C/C(=O)OCC(=O)Nc2cccc(S(=O)(=O)N3CCOCC3)c2)c1OC	none
CC(=O)OC1CCC2(C)C(CCC3C2CC(OC(C)=O)C2(C)C3C[C@@H]3O[C@]4(CC[C@@H](C)CO4)[C@@H](C)C32)C1 (some centres not stated)	none (no result: SR-BI DiI inh, CaV13 FRET inh, FN deposition inh, SR-BI DiI-HDL act)
COc1ccccc1/C=C/C(=O)Nc1ccc2c(c1)CCC2	SR-BI DiI inh 72
CCCNC(=O)N1C[C@@H](C)[C@H](OC)CN(C)C(=O)c2ccc(NS(C)(=O)=O)cc2OC[C@@H]1C	none (no result: SR-BI DiI inh, Efflux pump inh, CaV13 FRET inh, SR-BI DiI-HDL act)
COc1cccc(S(=O)(=O)N[C@@H]2CC[C@@H](CCNC(=O)Cc3ccncc3)O[C@@H]2CO)c1	none (no result: SR-BI DiI inh, Efflux pump inh, CaV13 FRET inh, SR-BI DiI-HDL act)
Cc1cccc2c1N(C(=O)c1ccco1)C(C)(C)c1ssc(=S)c1-2	none (no result: CaV13 FRET inh, FN deposition inh)
CCOC(=O)COn1c2c(c3c4no[n+]([O-])c4ccc31)CCCC2	none (no result: CaV13 FRET inh, FN deposition inh)
CCOC(=O)C(NC(=O)c1ccccc1)(OCC1(CC)COC1)C(F)(F)F (configuration not stated)	CaV13 FRET inh 41
CCCNC(=O)N1C[C@H](C)[C@H](OC)CN(C)C(=O)c2ccc(NS(=O)(=O)CC(F)(F)F)cc2OC[C@H]1C	none (no result: SR-BI DiI inh, Efflux pump inh, CaV13 FRET inh, SR-BI DiI-HDL act)
Cc1cc(-c2n[nH]c(=S)n2Cc2ccco2)n(C)n1	SR-BI DiI-HDL act 61
COC(=O)C[C@H]1C[C@@H]2c3cc(NC(=O)Nc4ccc(OC)cc4)ccc3O[C@@H]2[C@@H](CO)O1	none (no result: SR-BI DiI inh, Efflux pump inh, CaV13 FRET inh, SR-BI DiI-HDL act)
